Measured values: the M2OR odorant receptor database

How the values were obtained:
Settings in all cases: stereoisomer not certain
OR10G2 (Homo sapiens) = target: T1, OR10G2 (Homo sapiens) (UniProt Q8NGC3)
T1 sequence (whole entry): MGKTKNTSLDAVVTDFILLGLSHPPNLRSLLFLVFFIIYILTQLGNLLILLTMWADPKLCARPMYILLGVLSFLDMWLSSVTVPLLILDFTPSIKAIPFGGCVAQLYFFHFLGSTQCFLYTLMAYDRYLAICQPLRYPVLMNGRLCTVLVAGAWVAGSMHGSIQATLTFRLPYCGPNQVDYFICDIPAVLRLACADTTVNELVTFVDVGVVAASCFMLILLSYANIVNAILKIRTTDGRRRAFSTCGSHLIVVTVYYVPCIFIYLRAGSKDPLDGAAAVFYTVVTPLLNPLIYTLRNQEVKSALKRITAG
Summary of the method: (§1)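 Each receptor–molecule pair is labelled responsive or non-responsive (inactive) according to whether the original authors judged the measured signal statistically different from baseline. The data were taken from the main text and supplementary material of published papers and checked for typos and inconsistencies. Assay methods differed by source, with transient luciferase assays in mammalian cell lines being common.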

OR10G3 (Homo sapiens) = target: T2, OR10G3 (Homo sapiens) (UniProt Q8NGC4)
T2 sequence (whole entry): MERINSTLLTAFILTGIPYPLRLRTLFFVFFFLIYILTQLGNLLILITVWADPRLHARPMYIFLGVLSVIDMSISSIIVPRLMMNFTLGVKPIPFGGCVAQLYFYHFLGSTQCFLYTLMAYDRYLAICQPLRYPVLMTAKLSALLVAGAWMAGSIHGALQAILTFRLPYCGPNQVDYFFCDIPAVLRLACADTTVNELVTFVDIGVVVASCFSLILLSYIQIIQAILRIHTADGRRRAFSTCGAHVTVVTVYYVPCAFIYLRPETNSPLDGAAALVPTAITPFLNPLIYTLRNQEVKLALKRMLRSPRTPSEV
Summary of the method: as §1

OR10G4 (Homo sapiens) = target: T3, OR10G4 (Homo sapiens) (UniProt Q8NGN3)
T3 sequence (whole entry): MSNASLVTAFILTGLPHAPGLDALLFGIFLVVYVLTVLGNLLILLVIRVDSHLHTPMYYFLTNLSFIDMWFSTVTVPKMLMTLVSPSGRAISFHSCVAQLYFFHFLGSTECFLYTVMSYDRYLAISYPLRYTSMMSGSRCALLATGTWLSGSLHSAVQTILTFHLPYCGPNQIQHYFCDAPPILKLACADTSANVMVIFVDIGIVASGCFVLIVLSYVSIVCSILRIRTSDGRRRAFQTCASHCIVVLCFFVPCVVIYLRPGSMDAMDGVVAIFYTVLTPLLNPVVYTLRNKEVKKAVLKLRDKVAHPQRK
Summary of the method: as §1

OR10G6 (Homo sapiens) = target: T4, OR10G6 (Homo sapiens) (UniProt Q8NH81)
T4 sequence (whole entry): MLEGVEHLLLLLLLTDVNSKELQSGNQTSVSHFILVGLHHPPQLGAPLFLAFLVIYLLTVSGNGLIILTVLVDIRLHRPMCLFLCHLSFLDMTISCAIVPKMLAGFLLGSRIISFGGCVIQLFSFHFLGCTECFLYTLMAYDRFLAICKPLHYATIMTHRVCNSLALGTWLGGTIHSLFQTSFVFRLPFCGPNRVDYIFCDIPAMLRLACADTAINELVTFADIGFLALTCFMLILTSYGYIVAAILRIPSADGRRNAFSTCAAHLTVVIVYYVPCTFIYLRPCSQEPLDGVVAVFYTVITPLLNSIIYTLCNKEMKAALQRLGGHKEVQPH
Summary of the method: as §1

OR10G7 (Homo sapiens) = target: T5, OR10G7 (Homo sapiens) (UniProt Q8NGN6)
T5 sequence (whole entry): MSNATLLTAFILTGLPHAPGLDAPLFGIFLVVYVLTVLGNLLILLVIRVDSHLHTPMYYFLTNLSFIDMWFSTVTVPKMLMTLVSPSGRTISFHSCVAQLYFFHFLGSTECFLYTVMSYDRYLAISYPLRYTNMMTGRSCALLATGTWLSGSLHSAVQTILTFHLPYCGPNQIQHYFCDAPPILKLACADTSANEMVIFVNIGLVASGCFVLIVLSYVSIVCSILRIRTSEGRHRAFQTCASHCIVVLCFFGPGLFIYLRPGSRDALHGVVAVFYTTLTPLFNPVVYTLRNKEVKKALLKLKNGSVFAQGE
Summary of the method: as §1

OR10G8 (Homo sapiens) = target: T6, OR10G8 (Homo sapiens) (UniProt Q8NGN5)
T6 sequence (whole entry): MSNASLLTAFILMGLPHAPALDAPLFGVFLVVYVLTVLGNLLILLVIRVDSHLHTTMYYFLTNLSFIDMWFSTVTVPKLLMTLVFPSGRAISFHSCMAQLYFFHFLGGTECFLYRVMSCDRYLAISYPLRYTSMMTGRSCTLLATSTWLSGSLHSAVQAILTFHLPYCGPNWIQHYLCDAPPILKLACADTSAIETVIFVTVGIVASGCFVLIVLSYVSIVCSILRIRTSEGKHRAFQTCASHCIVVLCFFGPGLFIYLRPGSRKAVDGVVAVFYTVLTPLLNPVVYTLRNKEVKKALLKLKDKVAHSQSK
Summary of the method: as §1

OR10G9 (Homo sapiens) = target: T7, OR10G9 (Homo sapiens) (UniProt Q8NGN4)
T7 sequence (whole entry): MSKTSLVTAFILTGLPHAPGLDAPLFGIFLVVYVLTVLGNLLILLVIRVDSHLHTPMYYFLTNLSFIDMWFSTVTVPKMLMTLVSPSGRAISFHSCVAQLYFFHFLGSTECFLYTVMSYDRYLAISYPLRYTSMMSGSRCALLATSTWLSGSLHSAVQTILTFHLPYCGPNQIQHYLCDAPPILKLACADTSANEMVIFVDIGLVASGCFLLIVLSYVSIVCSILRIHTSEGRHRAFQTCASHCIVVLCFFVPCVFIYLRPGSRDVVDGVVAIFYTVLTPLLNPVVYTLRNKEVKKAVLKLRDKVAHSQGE
Summary of the method: as §1

OR10H1 (Homo sapiens) = target: T8, OR10H1 (Homo sapiens) (UniProt Q9Y4A9)
T8 sequence (whole entry): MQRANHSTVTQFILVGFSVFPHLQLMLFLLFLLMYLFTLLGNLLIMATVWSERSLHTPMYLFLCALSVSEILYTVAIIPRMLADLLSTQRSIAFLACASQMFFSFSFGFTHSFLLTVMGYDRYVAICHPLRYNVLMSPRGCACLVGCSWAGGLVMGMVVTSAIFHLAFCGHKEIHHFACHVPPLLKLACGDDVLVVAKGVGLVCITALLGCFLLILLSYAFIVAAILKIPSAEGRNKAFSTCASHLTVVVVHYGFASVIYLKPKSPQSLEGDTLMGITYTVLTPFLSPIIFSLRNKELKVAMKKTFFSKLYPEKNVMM
Summary of the method: as §1

OR10H2 (Homo sapiens) = target: T9, OR10H2 (Homo sapiens) (UniProt O60403)
T9 sequence (whole entry): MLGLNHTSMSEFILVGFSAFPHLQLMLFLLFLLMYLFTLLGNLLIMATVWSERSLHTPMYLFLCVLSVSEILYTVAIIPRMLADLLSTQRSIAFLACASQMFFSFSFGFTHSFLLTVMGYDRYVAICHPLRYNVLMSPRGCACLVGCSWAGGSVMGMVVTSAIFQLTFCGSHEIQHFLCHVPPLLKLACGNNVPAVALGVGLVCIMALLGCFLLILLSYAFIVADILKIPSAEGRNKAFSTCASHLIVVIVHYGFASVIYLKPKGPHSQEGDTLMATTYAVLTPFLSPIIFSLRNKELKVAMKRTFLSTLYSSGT
Summary of the method: as §1

OR10H3 (Homo sapiens) = target: T10, OR10H3 (Homo sapiens) (UniProt O60404)
T10 sequence (whole entry): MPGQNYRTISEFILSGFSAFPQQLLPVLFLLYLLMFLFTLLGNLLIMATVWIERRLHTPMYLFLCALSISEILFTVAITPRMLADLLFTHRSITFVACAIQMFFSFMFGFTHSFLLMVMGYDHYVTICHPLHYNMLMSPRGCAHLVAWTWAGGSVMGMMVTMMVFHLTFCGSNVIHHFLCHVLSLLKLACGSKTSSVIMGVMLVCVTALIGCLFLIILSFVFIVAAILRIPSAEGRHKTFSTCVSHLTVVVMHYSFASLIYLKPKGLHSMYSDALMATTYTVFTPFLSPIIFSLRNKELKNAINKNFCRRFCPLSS
Summary of the method: as §1

OR10H4 (Homo sapiens) = target: T11, OR10H4 (Homo sapiens) (UniProt Q8NGA5)
T11 sequence (whole entry): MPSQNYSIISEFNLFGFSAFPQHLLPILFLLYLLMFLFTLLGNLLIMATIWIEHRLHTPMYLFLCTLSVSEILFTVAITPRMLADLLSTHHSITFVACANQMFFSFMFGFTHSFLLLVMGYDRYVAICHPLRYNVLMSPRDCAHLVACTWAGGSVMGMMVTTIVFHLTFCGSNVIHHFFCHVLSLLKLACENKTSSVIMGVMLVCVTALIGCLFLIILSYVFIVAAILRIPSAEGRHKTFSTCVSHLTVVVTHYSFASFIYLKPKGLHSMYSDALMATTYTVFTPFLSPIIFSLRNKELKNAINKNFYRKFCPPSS
Summary of the method: as §1

OR10H5 (Homo sapiens) = target: T12, OR10H5 (Homo sapiens) (UniProt Q8NGA6)
T12 sequence (whole entry): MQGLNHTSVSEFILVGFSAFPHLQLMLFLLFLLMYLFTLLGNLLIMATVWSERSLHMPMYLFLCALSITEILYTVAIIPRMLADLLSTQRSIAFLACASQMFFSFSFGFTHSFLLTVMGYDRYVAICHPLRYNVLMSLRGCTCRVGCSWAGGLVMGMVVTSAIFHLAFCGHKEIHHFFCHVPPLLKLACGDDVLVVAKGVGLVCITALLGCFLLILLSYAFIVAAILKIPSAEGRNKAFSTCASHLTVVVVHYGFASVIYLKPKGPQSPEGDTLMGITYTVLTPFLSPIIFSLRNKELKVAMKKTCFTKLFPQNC
Summary of the method: as §1

OR10J3 (Homo sapiens) = target: T13, OR10J3 (Homo sapiens) (UniProt Q5JRS4)
T13 sequence (whole entry): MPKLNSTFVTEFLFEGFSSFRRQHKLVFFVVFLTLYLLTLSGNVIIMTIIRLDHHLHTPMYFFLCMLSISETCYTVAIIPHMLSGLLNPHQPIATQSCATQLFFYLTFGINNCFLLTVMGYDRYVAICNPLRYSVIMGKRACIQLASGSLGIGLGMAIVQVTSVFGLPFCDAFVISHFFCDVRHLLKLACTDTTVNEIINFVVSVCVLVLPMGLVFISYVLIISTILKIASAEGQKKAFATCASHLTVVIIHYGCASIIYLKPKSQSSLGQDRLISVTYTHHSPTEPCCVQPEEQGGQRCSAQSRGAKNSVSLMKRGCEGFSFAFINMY
Summary of the method: as §1

OR10J4 (Homo sapiens) = OR10J4 (Homo sapiens) (UniProt P0C629)
Summary of the method: as §1

OR10J5 (Homo sapiens) = target: T14, OR10J5 (Homo sapiens) (UniProt Q8NHC4)
T14 sequence (whole entry): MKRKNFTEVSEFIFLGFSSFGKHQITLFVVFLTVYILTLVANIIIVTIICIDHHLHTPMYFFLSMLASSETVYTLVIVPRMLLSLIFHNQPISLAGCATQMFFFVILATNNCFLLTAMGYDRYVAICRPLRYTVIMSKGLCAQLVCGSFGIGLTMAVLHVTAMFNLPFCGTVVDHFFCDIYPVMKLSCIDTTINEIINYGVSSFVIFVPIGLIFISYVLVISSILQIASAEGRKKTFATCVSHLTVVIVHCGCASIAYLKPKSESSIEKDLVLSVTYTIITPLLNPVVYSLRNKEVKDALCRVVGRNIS
Summary of the method: as §1

OR10K1 (Homo sapiens) = target: T15, OR10K1 (Homo sapiens) (UniProt Q8NGX5)
T15 sequence (whole entry): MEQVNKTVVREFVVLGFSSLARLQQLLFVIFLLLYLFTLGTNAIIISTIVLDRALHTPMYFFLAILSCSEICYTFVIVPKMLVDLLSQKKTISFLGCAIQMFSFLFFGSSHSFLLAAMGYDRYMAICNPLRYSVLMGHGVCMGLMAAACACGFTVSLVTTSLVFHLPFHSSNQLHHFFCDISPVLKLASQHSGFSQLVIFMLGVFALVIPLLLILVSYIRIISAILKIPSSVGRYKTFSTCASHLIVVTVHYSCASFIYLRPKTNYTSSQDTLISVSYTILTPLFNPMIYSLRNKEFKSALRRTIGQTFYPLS
Summary of the method: as §1

OR10K2 (Homo sapiens) = target: T16, OR10K2 (Homo sapiens) (UniProt Q6IF99)
T16 sequence (whole entry): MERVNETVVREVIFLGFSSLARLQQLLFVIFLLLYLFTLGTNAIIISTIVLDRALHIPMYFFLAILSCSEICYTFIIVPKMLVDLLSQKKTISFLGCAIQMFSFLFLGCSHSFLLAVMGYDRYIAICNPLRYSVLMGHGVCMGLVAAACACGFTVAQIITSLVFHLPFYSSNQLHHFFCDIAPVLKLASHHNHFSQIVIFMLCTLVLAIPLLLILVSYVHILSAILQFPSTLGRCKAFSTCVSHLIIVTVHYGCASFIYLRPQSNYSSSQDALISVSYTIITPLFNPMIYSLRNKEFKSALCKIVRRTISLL
Summary of the method: as §1

OR10P1 (Homo sapiens) = target: T17, OR10P1 (Homo sapiens) (UniProt Q8NGE3)
T17 sequence (whole entry): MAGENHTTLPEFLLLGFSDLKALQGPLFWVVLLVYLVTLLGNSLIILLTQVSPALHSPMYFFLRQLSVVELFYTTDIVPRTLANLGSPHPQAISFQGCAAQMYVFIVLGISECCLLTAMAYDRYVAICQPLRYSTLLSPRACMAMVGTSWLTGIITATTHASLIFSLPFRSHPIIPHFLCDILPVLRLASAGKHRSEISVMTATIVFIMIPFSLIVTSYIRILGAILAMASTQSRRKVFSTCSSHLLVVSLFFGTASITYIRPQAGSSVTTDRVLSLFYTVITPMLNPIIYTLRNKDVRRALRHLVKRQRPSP
Summary of the method: as §1

OR10Q1 (Homo sapiens) = target: T18, OR10Q1 (Homo sapiens) (UniProt Q8NGQ4)
T18 sequence (whole entry): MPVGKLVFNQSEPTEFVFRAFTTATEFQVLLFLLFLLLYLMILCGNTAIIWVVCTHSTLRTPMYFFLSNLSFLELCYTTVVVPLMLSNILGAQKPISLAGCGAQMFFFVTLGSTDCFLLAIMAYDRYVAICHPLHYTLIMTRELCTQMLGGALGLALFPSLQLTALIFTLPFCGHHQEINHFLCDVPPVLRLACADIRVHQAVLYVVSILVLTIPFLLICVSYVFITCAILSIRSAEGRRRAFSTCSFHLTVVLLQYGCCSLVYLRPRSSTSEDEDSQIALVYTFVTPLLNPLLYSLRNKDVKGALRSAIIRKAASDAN
Summary of the method: as §1

Measured: odorant receptor agonist call

OR10J4 (Homo sapiens), sequence (P0C629 whole entry F198I): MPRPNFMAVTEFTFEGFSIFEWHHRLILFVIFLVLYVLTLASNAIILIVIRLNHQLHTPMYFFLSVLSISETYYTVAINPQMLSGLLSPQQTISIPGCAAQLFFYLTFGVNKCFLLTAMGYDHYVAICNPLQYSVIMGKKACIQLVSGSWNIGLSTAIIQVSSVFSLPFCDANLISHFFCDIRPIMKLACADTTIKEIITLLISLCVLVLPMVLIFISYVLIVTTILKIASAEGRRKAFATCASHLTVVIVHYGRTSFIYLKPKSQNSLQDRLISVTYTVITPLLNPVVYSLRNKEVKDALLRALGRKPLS

CC1CCCCCCCCCCCCC(=O)C1 (stereo not given)
inactive: all assays above

CCCCC(=O)CC
inactive: OR10J5 (Homo sapiens)
